Common to all, as to assay type: functional
For one assay, the system named is Clostridium perfringens. In words: Antimicrobial activity against Clostridium perfringens clinical isolate after 18 to 22 hrs by broth microdilution method in presence of beta-lactamase inhibitor BLI-489. (Broth dilution looks for growth in wells or tubes with falling amounts of substance.)
The test system of assay [1] is Enterococcus casseliflavus. In words: Antimicrobial activity against Enterococcus casseliflavus clinical isolate after 18 to 22 hrs by broth microdilution method in presence of beta-lactamase inhibitor Tazobactam. In outline:
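Piperacillin-tazobactam was tested on recent clinical isolates by CLSI broth microdilution in Mueller-Hinton II broth, with tazobactam at constant 4 μg/ml. Wells held 10^5 CFU/ml and were incubated 18 to 22 h at 35°C in ambient air. MIC was the lowest concentration with no growth visible to the unaided eye.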

In a further assay the test system is Enterococcus gallinarum. The experiment in a line: Antimicrobial activity against Enterococcus gallinarum clinical isolate after 18 to 22 hrs by broth microdilution method in presence of beta-lactamase inhibitor Tazobactam. In outline: (§1)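 Piperacillin-tazobactam was tested by CLSI broth microdilution in Mueller-Hinton II broth against clinical isolates. Inoculum was 10^5 CFU/ml, with 18 to 22 h incubation at 35°C in ambient air. MIC was read as the lowest concentration completely inhibiting visible growth.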

The test system of another assay is Klebsiella aerogenes. The experiment in a line: Antimicrobial activity against AmpC beta-lactamase-producing Enterobacter aerogenes clinical isolate after 18 to 22 hrs by broth microdilution method in presence of beta-lactamase inhibitor BLI-489. The gist of the method:
(§2)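 CLSI broth microdilution in Mueller-Hinton II broth. Piperacillin serial dilutions were combined with BLI-489 held constant at 4 μg/ml. Inoculum was 10^5 CFU/ml. Plates were incubated 18 to 22 h at 35°C in ambient air. MIC was the lowest concentration completely inhibiting growth seen by the unaided eye. Piperacillin-tazobactam interpretive criteria were applied.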

The test system of the next assay is Klebsiella pneumoniae. In words: Antimicrobial activity against class A extended spectrum beta-lactamase- and class D OXA- producing Klebsiella pneumoniae clinical isolate after 18 to 22 hrs by broth microdilution method in presence of beta-lactamase inhibitor Tazobactam. In outline:
as §1

A further assay has as its system Klebsiella oxytoca. In words: Antimicrobial activity against Klebsiella oxytoca clinical isolate after 18 to 22 hrs by broth microdilution method in presence of beta-lactamase inhibitor Tazobactam. In outline: as §1
The test system of a further assay is Acinetobacter baumannii. The experiment in a line: Antimicrobial activity against Acinetobacter baumannii clinical isolate after 18 to 22 hrs by broth microdilution method in presence of beta-lactamase inhibitor BLI-489. The gist of the method:
as §2

As for `CCN1CCN(C(=O)N[C@@H](C(=O)N[C@@H]2C(=O)N3[C@@H]2SC(C)(C)[C@@H]3C(=O)O)c2ccccc2)C(=O)C1=O` [PIPERACILLIN], in the assay with Clostridium perfringens, the minimum inhibitory concentration (MIC) is at most 0.015 mg/L. For the same compound, the MIC50 was at most 0.015 mg/L in the assay with Clostridium perfringens; 4 mg/L in assay [1]; 4 mg/L in the assay on Enterococcus gallinarum; 2 mg/L with Klebsiella aerogenes; 16 mg/L with Klebsiella pneumoniae; 2 mg/L with Klebsiella oxytoca. The MIC50 with Acinetobacter baumannii was over 128 mg/L. Besides, the MIC90 in the assay with Clostridium perfringens is at most 0.015 mg/L; in assay [1], 16 mg/L; in the assay on Enterococcus gallinarum, 16 mg/L; in the assay on Klebsiella aerogenes, 8 mg/L; in the assay on Klebsiella pneumoniae, over 128 mg/L; in the assay on Klebsiella oxytoca, 8 mg/L. Moreover, in the assay with Acinetobacter baumannii, the MIC90 is over 128 mg/L.

One may read the MIC as the lowest concentration found to suppress growth. A word on the MIC50: it is the lowest concentration that inhibits either 50% of growth or 50% of the strains tested, depending on the study. In general, MIC90 refers to the lowest concentration that inhibits either 90% of growth or 90% of the strains tested, depending on the study.

The values are drawn from ChEMBL document CHEMBL1629583, “Establishment of in vitro susceptibility testing methodologies and comparative activities of piperacillin in combination with the penem {beta}-lactamase inhibitor BLI-489” (2009).
